In ChEMBL document CHEMBL3612059, “Synthesis of 1,2-benzisoxazole tethered 1,2,3-triazoles that exhibit anticancer activity in acute myeloid leukemia cell lines by inhibiting histone deacetylases, and inducing p21 and tubulin acetylation” (Bioorg Med Chem, 2015):
The source made the active and inactive calls. No cut-off for these calls is given here.

Legend:
[1] = tested on: MOLM-13 (Homo sapiens); experiment: Induction of apoptosis in human MOLM13 cells assessed as upregulation of cleaved caspase-9 expression after 24 hrs by Western blot analysis
[2] = tested on: MV4-11; experiment: Cytotoxicity against human MV4-11 cells assessed as cell viability after 24 to 96 hrs by MTT assay; type: functional, cell-based
Method in brief: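 AML cells kept in RPMI with 10 % FBS and 1 % penicillin-streptomycin at 37 °C, 5 % CO₂, mycoplasma-screened. Seeded at 8,000 cells/well across a range of concentrations and read at several times up to 96 h. MTT added to 0.5 mg/ml final for 3 h at 37 °C, formazan dissolved in SDS-HCl, absorbance read at 570 nm. IC50 taken from the dose-response curves.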

[3] = tested on: MOLM-14; experiment: Upregulation of p21 protein expression in human MOLM14 cells by Western blot analysis; type: functional, cell-based
[4] = tested on: MOLM-13 (Homo sapiens); experiment: Induction of apoptosis in human MOLM13 cells assessed as necrotic cells at 2.5 uM after 72 hrs by Annexin V-FITC/propidium iodide staining-based flow cytometric analysis (reference value: 3%)
[5] = tested on: MOLM-13 (Homo sapiens); experiment: Cytotoxicity against human MOLM13 cells assessed as cell viability at 0.25 to 5 uM by MTT assay
[6] = Inhibition of cyclin D protein expression in human MOLM13 cells by Western blot analysis; type: functional, cell-based; settings: MOLM-13

c1ccc(Oc2ccc(-c3cn(-c4noc5ccccc45)nn3)cc2)cc1
Activity [1]: Dose-dependent effect | Activity [2]: Dose-dependent effect | Activity [3]: Active | Activity [4]: 14% | Activity [5]: Dose-dependent effect | inhibition [6]: Dose-dependent effect
